ChEMBL document CHEMBL5252534, “Discovery of a Noncovalent, Mutant-Selective Epidermal Growth Factor Receptor Inhibitor” (J Med Chem, 2016)
Converted amounts (≈) assume the structure as drawn. The source made the active and inactive calls. The rule behind the calls is not given here.

Assays:
[1] = molecular target: Epidermal growth factor receptor (Homo sapiens, UniProt P00533, 746-750DEL/T790M); assay type: cell-based, PC-9/ER1
[2] = Aqueous kinetic solubility of compound in PBS buffer at pH 7.4 at 100 uM incubated for 24 hrs by LC/CLND analysis; assay type: physicochemical; details: read-out: Kinetic_solubility
Method in brief: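 Kinetic aqueous solubility measured at pH 7.4.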

[3] = Clearance in dog plasma at 1 mg/kg,iv; assay type: ADME, organism-based, Canis lupus familiaris
Method in brief: (§1)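 Single intravenous dose as a solution in 10/35/55 ethanol/PEG/water (mouse 5 mg kg−1; dog 1 mg kg−1); plasma clearance and steady-state volume of distribution derived from the plasma profile.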

[4] = system: Epidermal growth factor receptor (Homo sapiens), P00533 [L858R,T790M]; experiment: In vivo inhibition of EGFR L858R/T790M double mutant in SCID mouse xenografted with human NCI-H1975 cells assessed as reduction in AKT phosphorylation at S473 residue at 100 mg/kg, po and measured after 16 hrs by MSD assay; assay type: functional, organism-based
Epidermal growth factor receptor (Homo sapiens), P00533 [L858R,T790M], sequence (P00533 whole entry T790M/L858R, looked up): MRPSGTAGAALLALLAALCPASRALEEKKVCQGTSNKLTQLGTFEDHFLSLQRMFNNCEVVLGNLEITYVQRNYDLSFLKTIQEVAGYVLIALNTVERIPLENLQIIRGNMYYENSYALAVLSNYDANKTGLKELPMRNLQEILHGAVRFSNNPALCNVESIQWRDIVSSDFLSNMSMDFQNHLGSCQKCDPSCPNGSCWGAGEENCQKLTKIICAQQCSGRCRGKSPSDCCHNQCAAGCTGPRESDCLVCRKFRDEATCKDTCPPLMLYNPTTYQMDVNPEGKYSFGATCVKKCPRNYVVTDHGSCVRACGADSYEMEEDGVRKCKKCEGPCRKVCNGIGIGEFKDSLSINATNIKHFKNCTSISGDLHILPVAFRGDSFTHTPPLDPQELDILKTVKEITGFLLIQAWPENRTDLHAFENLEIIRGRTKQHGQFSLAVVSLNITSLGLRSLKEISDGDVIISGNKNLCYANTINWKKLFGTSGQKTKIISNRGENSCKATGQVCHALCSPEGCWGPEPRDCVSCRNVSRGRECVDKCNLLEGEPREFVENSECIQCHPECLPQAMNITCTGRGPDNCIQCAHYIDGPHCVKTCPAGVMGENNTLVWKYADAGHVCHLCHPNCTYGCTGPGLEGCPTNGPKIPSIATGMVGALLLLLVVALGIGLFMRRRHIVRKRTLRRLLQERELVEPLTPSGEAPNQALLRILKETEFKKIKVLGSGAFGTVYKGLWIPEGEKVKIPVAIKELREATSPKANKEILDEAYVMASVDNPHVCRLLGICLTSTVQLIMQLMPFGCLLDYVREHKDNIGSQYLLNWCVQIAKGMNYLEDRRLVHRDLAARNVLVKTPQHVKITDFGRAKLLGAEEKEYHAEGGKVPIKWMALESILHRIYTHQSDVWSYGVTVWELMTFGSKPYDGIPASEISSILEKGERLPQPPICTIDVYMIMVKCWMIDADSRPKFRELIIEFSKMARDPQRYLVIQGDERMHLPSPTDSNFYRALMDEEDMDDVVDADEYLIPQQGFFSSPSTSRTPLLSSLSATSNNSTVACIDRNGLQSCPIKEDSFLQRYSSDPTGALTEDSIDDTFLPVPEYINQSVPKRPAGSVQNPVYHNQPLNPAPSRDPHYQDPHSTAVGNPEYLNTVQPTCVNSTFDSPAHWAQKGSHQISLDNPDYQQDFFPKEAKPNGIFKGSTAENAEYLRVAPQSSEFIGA
Method in brief: (§2)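 H1975 tumor-bearing mice given a single oral dose of 50 or 100 mg/kg; tumors collected at set times; phospho-EGFR, ERK and AKT measured by MSD immunoassay; four animals per group, individual animals plotted.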

[5] = Apparent permeability across apical to basolateral side in dog MDCK cells; assay type: ADME, cell-based, Canis lupus familiaris
[6] = Oral bioavailability in dog at 2 mg/kg; assay type: ADME, organism-based, Canis lupus familiaris; details: in vivo
Method in brief: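 Dog dosed orally at 2 mg kg−1 as a suspension in MCT; bioavailability compared against iv dosing at 1 mg kg−1 in ethanol/PEG/water.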

[7] = system: Epidermal growth factor receptor (Homo sapiens), P00533 [L858R,T790M]; experiment: In vivo inhibition of EGFR L858R/T790M double mutant in SCID mouse xenografted with human NCI-H1975 cells assessed as reduction in ERK1/2 phosphorylation at 100 mg/kg, po and measured after 16 hrs by MSD assay; assay type: functional, organism-based
Method in brief: as §2

[8] = system: Epidermal growth factor receptor (Homo sapiens), P00533 [L858R,T790M]; experiment: In vivo inhibition of EGFR L858R/T790M double mutant in SCID mouse xenografted with human NCI-H1975 cells assessed as reduction in EGFR L858R/T790M double mutant phosphorylation at Y1068 residue at 50 mg/kg, po and measured after 8 hrs by MSD assay; assay type: functional, organism-based
Method in brief: as §2

[9] = system: Epidermal growth factor receptor (Homo sapiens), P00533 [L858R,T790M]; experiment: In vivo inhibition of EGFR L858R/T790M double mutant in SCID mouse xenografted with human NCI-H1975 cells assessed as reduction in AKT phosphorylation at S473 residue at 50 mg/kg, po and measured after 8 hrs by MSD assay; assay type: functional, organism-based
Method in brief: as §2

[10] = Clearance in human hepatocyte; assay type: ADME, cell-based; details: hepatocytes
Method in brief: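 Cryopreserved human hepatocytes used; intrinsic clearance converted to predicted hepatic clearance as (Q × Clint)/(Q + Clint) using liver blood flow Q.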

[11] = Volume of distribution at steady state in dog at 1 mg/kg,iv; assay type: ADME, organism-based, Canis lupus familiaris; details: in vivo, read-out: Vdss
Method in brief: as §1

[12] = molecular target: Epidermal growth factor receptor (Homo sapiens, UniProt P00533); experiment: Inhibition of EGFR autophosphorylation in human NCI-H292 cells harboring harboring wild type EGFR preincubated for 60 mins followed by EGF stimulation and measured after 8 mins by SULFO-TAG based electrochemiluminescent assay; assay type: cell-based
[13] = molecular target: Epidermal growth factor receptor (Homo sapiens, UniProt P00533, 746-750DEL); assay type: cell-based, PC-9
Epidermal growth factor receptor (Homo sapiens, UniProt P00533, 746-750DEL), sequence (P00533 whole entry, looked up, stated change not applied): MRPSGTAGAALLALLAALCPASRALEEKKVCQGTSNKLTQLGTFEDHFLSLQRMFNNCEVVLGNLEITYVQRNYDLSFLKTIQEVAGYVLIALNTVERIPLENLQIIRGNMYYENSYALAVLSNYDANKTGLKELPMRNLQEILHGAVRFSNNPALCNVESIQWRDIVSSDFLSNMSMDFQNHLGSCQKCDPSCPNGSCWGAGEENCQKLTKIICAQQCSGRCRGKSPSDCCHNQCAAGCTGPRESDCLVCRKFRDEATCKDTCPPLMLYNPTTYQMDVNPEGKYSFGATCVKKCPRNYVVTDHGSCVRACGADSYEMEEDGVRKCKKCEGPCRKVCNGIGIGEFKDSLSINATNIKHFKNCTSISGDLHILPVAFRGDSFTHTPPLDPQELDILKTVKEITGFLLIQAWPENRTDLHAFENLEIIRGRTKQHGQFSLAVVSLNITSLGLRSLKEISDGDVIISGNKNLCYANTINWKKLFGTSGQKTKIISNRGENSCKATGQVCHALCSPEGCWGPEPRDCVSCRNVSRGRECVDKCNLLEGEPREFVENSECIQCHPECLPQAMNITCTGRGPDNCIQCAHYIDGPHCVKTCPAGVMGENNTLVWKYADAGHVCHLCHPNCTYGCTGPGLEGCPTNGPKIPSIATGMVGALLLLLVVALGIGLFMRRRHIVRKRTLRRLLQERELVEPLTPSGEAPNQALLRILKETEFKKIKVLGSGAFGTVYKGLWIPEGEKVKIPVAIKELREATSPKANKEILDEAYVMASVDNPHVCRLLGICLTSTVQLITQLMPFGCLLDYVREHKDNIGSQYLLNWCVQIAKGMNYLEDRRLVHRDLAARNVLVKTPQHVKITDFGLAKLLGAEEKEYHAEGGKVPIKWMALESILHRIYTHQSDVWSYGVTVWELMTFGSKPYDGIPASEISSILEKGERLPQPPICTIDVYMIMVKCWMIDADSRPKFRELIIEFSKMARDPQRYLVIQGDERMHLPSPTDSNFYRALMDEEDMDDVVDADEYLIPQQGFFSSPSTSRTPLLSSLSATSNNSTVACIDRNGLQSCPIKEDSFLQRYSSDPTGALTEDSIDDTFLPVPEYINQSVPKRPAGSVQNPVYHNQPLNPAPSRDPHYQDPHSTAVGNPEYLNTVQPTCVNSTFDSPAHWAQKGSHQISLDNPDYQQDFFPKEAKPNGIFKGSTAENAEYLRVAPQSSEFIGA

[14] = molecular target: Epidermal growth factor receptor (Homo sapiens, UniProt P00533, L858R/T790M); assay type: cell-based, NCI-H1975
Epidermal growth factor receptor (Homo sapiens, UniProt P00533, L858R/T790M), sequence (P00533 25-1210 T790M/L858R limits assumed): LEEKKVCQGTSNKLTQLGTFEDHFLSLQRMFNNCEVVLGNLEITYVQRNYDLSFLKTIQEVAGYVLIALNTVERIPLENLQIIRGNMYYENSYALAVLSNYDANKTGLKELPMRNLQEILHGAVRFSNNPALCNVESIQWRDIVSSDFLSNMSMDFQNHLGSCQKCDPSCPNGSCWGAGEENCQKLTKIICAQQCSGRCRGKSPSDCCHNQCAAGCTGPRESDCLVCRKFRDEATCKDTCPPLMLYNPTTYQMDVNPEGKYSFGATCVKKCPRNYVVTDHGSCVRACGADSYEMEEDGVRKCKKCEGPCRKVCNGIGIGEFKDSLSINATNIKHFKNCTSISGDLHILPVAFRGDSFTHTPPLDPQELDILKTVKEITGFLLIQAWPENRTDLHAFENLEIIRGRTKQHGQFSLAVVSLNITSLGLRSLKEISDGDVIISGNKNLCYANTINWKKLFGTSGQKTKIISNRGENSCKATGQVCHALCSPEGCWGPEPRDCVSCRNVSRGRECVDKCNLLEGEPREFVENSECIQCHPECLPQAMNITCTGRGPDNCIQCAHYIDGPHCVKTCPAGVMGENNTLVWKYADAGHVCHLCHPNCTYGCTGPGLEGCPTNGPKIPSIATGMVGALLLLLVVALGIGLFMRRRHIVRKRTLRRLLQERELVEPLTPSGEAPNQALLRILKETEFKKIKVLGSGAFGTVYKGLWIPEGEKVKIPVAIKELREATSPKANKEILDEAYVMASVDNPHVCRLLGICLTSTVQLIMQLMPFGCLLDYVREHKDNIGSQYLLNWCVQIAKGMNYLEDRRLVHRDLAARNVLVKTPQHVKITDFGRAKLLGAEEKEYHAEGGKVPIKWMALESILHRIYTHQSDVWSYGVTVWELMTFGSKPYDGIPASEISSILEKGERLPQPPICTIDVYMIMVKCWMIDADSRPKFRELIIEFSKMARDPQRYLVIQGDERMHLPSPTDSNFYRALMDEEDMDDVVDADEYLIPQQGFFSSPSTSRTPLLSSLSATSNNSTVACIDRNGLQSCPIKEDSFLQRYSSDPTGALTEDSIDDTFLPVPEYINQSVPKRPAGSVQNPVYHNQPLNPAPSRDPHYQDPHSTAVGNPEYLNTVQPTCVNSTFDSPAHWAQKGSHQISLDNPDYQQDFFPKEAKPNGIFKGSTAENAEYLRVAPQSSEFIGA

[15] = Oral bioavailability in mouse at 25 mg/kg; assay type: ADME, organism-based; details: in vivo
Method in brief: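 Mouse dosed orally at 25 mg kg−1 as a solution in corn oil; bioavailability compared against the iv arm (5 mg kg−1 in ethanol/PEG/water).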

[16] = Volume of distribution at steady state in mouse at 5 mg/kg,iv; assay type: ADME, organism-based; details: in vivo, read-out: Vdss
Method in brief: as §1

[17] = system: Plasma; experiment: Time during which free plasma concentration exceeds IC50 for inhibition of human EGFR T790M/L858R double mutant autophosphorylation in human NCI-H1975 cells xenografted in SCID mouse at 100 mg/kg, po
[18] = Clearance in human liver microsomes; assay type: ADME, Microsome
Method in brief: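 Incubation with human liver microsomes; intrinsic clearance scaled to predicted hepatic clearance as Clhep = (Q × Clint)/(Q + Clint), where Q is liver blood flow.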

[19] = system: Epidermal growth factor receptor (Homo sapiens), P00533 [L858R,T790M]; experiment: In vivo inhibition of EGFR L858R/T790M double mutant in SCID mouse xenografted with human NCI-H1975 cells assessed as reduction in EGFR L858R/T790M double mutant phosphorylation at Y1068 residue at 100 mg/kg, po and measured after 16 hrs by MSD assay; assay type: functional, organism-based
Method in brief: as §2

[20] = Clearance in mouse plasma at 5 mg/kg,iv; assay type: ADME, organism-based
Method in brief: as §1

[21] = Fraction unbound in SCID mouse plasma at 50 to 100 mg/kg,po and measured upto 16 hrs by LC-MS assay; assay type: ADME, organism-based; details: in vivo, dose 50-100 mg/kg
[22] = system: Epidermal growth factor receptor (Homo sapiens), P00533 [L858R,T790M]; experiment: In vivo inhibition of EGFR L858R/T790M double mutant in SCID mouse xenografted with human NCI-H1975 cells assessed as reduction in ERK1/2 phosphorylation at 50 mg/kg, po and measured after 8 hrs by MSD assay; assay type: functional, organism-based
Method in brief: as §2

[23] = system: PC-9; experiment: Antiproliferative activity against human PC-9 cells harboring harboring EGFR del (746 to 750) mutant assessed as reduction in cell viability; assay type: functional, cell-based
[24] = system: NCI-H1975; experiment: Antiproliferative activity against human NCI-H1975 cells harboring harboring EGFR L858R/T790M double mutant assessed as reduction in cell viability; assay type: functional, cell-based
[25] = system: Plasma; experiment: Time during which free plasma concentration exceeds IC50 for inhibition of human EGFR T790M/L858R double mutant autophosphorylation in human NCI-H1975 cells xenografted in SCID mouse at 50 mg/kg, po

Epidermal growth factor receptor (Homo sapiens, UniProt P00533, 746-750DEL/T790M), sequence (P00533 whole entry, looked up, stated change not applied): as the sequence (P00533 whole entry, looked up, stated change not applied) above

CC[C@H](C)n1nc(N2CC(C(C)(C)O)C2)c2cnc(Nc3ccnc(-c4cnn(S(=O)(=O)C5CC5)c4)n3)cc21
IC50 [1]: 8 nM
solubility kinetic at 24 h, 100 µM [2]: 2 µM (≈ 1.1 µg/mL)
clearance [3]: 13 mL/min/kg
inhibition [4]: Active
Papp A→B [5]: 8.9 ×10⁻⁶ cm/s
bioavailability [6]: 30%
inhibition [7]: Active
inhibition [8]: Active
inhibition [9]: Active
CLhep predicted [10]: 2.7 mL/min/kg
Vd [11]: 6.9 L/kg
IC50 [12]: 218 nM
IC50 [13]: 33 nM
IC50 [14]: 27 nM
bioavailability [15]: 19%
Vd [16]: 3.4 L/kg
T>IC50 [17]: 16 h
CLhep predicted [18]: 3.8 mL/min/kg
inhibition [19]: Active
clearance [20]: 104 mL/min/kg
Fu [21]: 0.009
inhibition [22]: Active
IC50 [23]: 151 nM
IC50 [24]: 361 nM
T>IC50 [25]: 8 h
